Measurements: ChEMBL document CHEMBL1143105, “Potent and selective small molecule NS3 serine protease inhibitors of Hepatitis C virus with dichlorocyclopropylproline as P2 residue” (Bioorg Med Chem, 2008)
Values belong to the compound of their own block, whether it stands above or below them. *1 amine or outer side, *2 acyl side, *3 side chain or, on linkers, in order; H or OH if unused. Where a SMILES comes first, the peptide text is derived from it. [ ]: non-standard residue; d: D form. The star is where a group is joined. Pro(3R,4S-CMe2) = CC1(C)[C@@H]2[C@@H](C(=O)O)NC[C@@H]21; Pro(3S,4R-CCl2) = O=C(O)[C@H]1NC[C@H]2[C@@H]1C2(Cl)Cl; X2 = O=C(C(=O)[*:2])C(CC1CCC1)N[*:1]; X1 = O=C(C(=O)[*:2])C(CC1CC1)N[*:1]; X3 = CCCC(N[*:1])C(=O)C(=O)[*:2]; Chg = N[C@H](C(=O)O)C1CCCCC1; Phg = N[C@H](C(=O)O)c1ccccc1; Tle = CC(C)(C)[C@H](N)C(=O)O; Boc = CC(C)(C)OC(=O)*

Tests used:
[1] = Inhibition of hepatitis C virus NS3 serine protease; set-up: species or system Hepacivirus hominis
Hepatitis C virus = experiment: Antiviral activity in hepatitis C virus by cell based replicon assay; format: functional, organism-based, Hepacivirus hominis
[2] = AUC in rat at 10 mg/kg, po; format: ADME, organism-based; set-up: dose 10 mg/kg, route oral; conditions: plasma
[3] = AUC in rat at 10 mg/kg, iv; format: ADME, organism-based; set-up: dose 10 mg/kg, route intravenous; conditions: plasma
[4] = Half life in rat; format: ADME, organism-based; conditions: in vivo
[5] = Oral bioavailability in rat; format: ADME, organism-based; conditions: in vivo
[6] = AUC in monkey at 3 mg/kg, po; format: ADME, organism-based, Macaca mulatta; set-up: dose 3 mg/kg, route oral; conditions: rhesus monkey, plasma
[7] = AUC in monkey at 2.2 mg/kg, iv; format: ADME, organism-based, Macaca mulatta; set-up: dose 2.2 mg/kg, route intravenous; conditions: rhesus monkey, plasma
[8] = Half life in monkey; format: ADME, organism-based, Macaca mulatta; conditions: rhesus monkey, in vivo
[9] = Oral bioavailability in monkey; format: ADME, organism-based, Macaca mulatta; conditions: rhesus monkey, in vivo
[10] = AUC in dog at 3 mg/kg, po; format: ADME, organism-based, Canis lupus familiaris; set-up: dose 3 mg/kg, route oral; conditions: plasma
How it was run: (§1)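 AUC is given in µM h. Compounds were tested as mixtures of two diastereomers at the P1 α-centre, with the isomer ratio varying slightly by compound.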

[11] = AUC in dog at 2.2 mg/kg, iv; format: ADME, organism-based, Canis lupus familiaris; set-up: dose 2.2 mg/kg, route intravenous; conditions: plasma; how it was run: as §1
[12] = Half life in dog; format: ADME, organism-based, Canis lupus familiaris; conditions: in vivo
[13] = Oral bioavailability in dog; format: ADME, organism-based, Canis lupus familiaris; conditions: in vivo
[14] = AUC in rat at 7.5 mg/kg, po; format: ADME, organism-based; set-up: dose 7.5 mg/kg, route oral; conditions: plasma; how it was run: as §1
[15] = AUC in rat at 6 mg/kg, iv; format: ADME, organism-based; set-up: dose 6 mg/kg, route intravenous; conditions: plasma; how it was run: as §1
[16] = AUC in monkey at 1.5 mg/kg, po; format: ADME, organism-based, Macaca mulatta; set-up: dose 1.5 mg/kg, route oral; conditions: rhesus monkey, plasma; how it was run: as §1
[17] = AUC in monkey at 0.6 mg/kg, iv; format: ADME, organism-based, Macaca mulatta; set-up: dose 0.6 mg/kg, route intravenous; conditions: rhesus monkey, plasma; how it was run: as §1
[18] = AUC in dog at 1.5 mg/kg, po; format: ADME, organism-based, Canis lupus familiaris; set-up: dose 1.5 mg/kg, route oral; conditions: plasma; how it was run: as §1
[19] = AUC in dog at 0.6 mg/kg, iv; format: ADME, organism-based, Canis lupus familiaris; set-up: dose 0.6 mg/kg, route intravenous; conditions: plasma; how it was run: as §1

Structure (SMILES): CC(C)(OC(=O)N[C@H](C(=O)N1C[C@H]2[C@@H]([C@H]1C(=O)NC(CC1CCC1)C(=O)C(N)=O)C2(Cl)Cl)C1CCCCC1)C(F)(F)F (stereo partly specified)
Ki [1]: 65 nM

EC50 (Hepatitis C virus): 300 nM | AUC [2]: 0.32 µM·h
Structure (SMILES): CC(C)(C)NC(=O)N[C@H](C(=O)N1C[C@H]2[C@@H]([C@H]1C(=O)NC(CC1CCC1)C(=O)C(N)=O)C2(Cl)Cl)C1CCCCC1 (stereo partly specified)
Ki [1]: 6 nM

EC50 (Hepatitis C virus): 40 nM
Structure (SMILES): C[C@@H](NC(=O)N[C@H](C(=O)N1C[C@H]2[C@@H]([C@H]1C(=O)NC(CC1CCC1)C(=O)C(N)=O)C2(Cl)Cl)C1CCCCC1)C(C)(C)C (stereo partly specified)
Ki [1]: 10 nM

Structure (SMILES): CCCC(NC(=O)[C@@H]1[C@@H]2[C@H](CN1C(=O)[C@@H](NC(=O)OC(C)(C)C)C1CCCCC1)C2(Cl)Cl)C(=O)C(=O)NCC(=O)N[C@H](C(=O)N(C)C)c1ccccc1 (stereo partly drawn) (Boc-[Chg][Pro(3S,4R-CCl2)][X3]G[Phg]-NMe2)
Ki [1]: 15 nM

Structure (SMILES): CCCC(NC(=O)[C@@H]1[C@@H]2[C@H](CN1C(=O)[C@@H](NC(=O)OC(C)(C)C)C1CCCCC1)C2(Cl)Cl)C(=O)C(N)=O (stereo partly specified)
Ki [1]: 36 nM

EC50 (Hepatitis C virus): 500 nM | AUC [2]: 2.7 µM·h | AUC [3]: 10.7 µM·h | half-life [4]: 264 min | bioavailability [5]: 26% | AUC [6]: 0.13 µM·h | AUC [7]: 1.2 µM·h | half-life [8]: 576 min | bioavailability [9]: 8% | AUC [10]: 0.07 µM·h | AUC [11]: 2.6 µM·h | half-life [12]: 960 min | bioavailability [13]: 2%
Structure (SMILES): CC(C)(C)OC(=O)N[C@H](C(=O)N1C[C@H]2[C@@H]([C@H]1C(=O)NC(CC1CC1)C(=O)C(N)=O)C2(Cl)Cl)C1CCCCC1 (stereo partly specified)
Ki [1]: 11 nM

EC50 (Hepatitis C virus): 200 nM | AUC [14]: 0.12 µM·h | AUC [15]: 1.9 µM·h | half-life [4]: 162 min | bioavailability [5]: 5%
Structure (SMILES): CC(C)(C)NC(=O)N[C@H](C(=O)N1C[C@H]2[C@@H]([C@H]1C(=O)NC(CC1CCC1)C(=O)C(N)=O)C2(Cl)Cl)C(C)(C)C (stereo partly specified)
Ki [1]: 7 nM

Structure (SMILES): CN(C)C(=O)[C@@H](NC(=O)CNC(=O)C(=O)C(CC1CCC1)NC(=O)[C@@H]1[C@@H]2[C@H](CN1C(=O)[C@@H](NC(=O)OC(C)(C)C)C1CCCCC1)C2(Cl)Cl)c1ccccc1 (stereo partly drawn) (Boc-[Chg][Pro(3S,4R-CCl2)][X2]G[Phg]-NMe2)
Ki [1]: 9 nM

Structure (SMILES): CCCC(NC(=O)[C@@H]1[C@@H]2[C@H](CN1C(=O)[C@@H](NC(=O)NC(C)(C)C)C1CCCCC1)C2(Cl)Cl)C(=O)C(N)=O (stereo partly specified)
Ki [1]: 20 nM

Structure (SMILES): C=CCNC(=O)C(=O)C(CCC)NC(=O)[C@@H]1[C@@H]2[C@H](CN1C(=O)[C@@H](NC(=O)OC(C)(C)C)C1CCCCC1)C2(Cl)Cl (stereo partly specified)
Ki [1]: 90 nM

Structure (SMILES): CC(C)(C)NC(=O)N[C@H](C(=O)N1C[C@H]2[C@@H]([C@H]1C(=O)NC(CC1CCC1)C(=O)C(N)=O)C2(Cl)Cl)C1Cc2ccccc2C1 (stereo partly specified)
Ki [1]: 30 nM

EC50 (Hepatitis C virus): 200 nM | AUC [2]: 0.75 µM·h
Structure (SMILES): NC(=O)C(=O)C(CC1CCC1)NC(=O)[C@@H]1[C@@H]2[C@H](CN1C(=O)[C@@H](NC(=O)OC1CC3CCC1C3)C1CCCCC1)C2(Cl)Cl (stereo partly specified)
Ki [1]: 60 nM

Structure (SMILES): CN(C)C(=O)[C@@H](NC(=O)CNC(=O)C(=O)C(CC1CC1)NC(=O)[C@@H]1[C@@H]2[C@H](CN1C(=O)[C@@H](NC(=O)OC(C)(C)C)C1CCCCC1)C2(Cl)Cl)c1ccccc1 (stereo partly drawn) (Boc-[Chg][Pro(3S,4R-CCl2)][X1]G[Phg]-NMe2)
Ki [1]: 7 nM

Structure (SMILES): CC(C)(C)OC(=O)N[C@H](C(=O)N1C[C@H]2[C@@H]([C@H]1C(=O)NC(CC1CCC1)C(=O)C(N)=O)C2(Cl)Cl)C1Cc2ccccc2C1 (stereo partly specified)
Ki [1]: 60 nM

EC50 (Hepatitis C virus): 40 nM | bioavailability [5]: 4% | bioavailability [9]: 1%
Structure (SMILES): CN(C)C(=O)[C@@H](NC(=O)CNC(=O)C(=O)C(CC1CC1)NC(=O)[C@@H]1[C@@H]2[C@H](CN1C(=O)[C@@H](NC(=O)OC(C)(C)C)C(C)(C)C)C2(C)C)c1ccccc1 (stereo partly drawn) (Boc-[Tle][Pro(3R,4S-CMe2)][X1]G[Phg]-NMe2)
Ki [1]: 3.8 nM

Structure (SMILES): C=CCNC(=O)C(=O)C(CCC)NC(=O)[C@@H]1[C@@H]2[C@H](CN1C(=O)[C@@H](NC(=O)NC(C)(C)C)C1CCCCC1)C2(Cl)Cl (stereo partly specified)
Ki [1]: 100 nM

Structure (SMILES): NC(=O)C(=O)C(CC1CCC1)NC(=O)[C@@H]1[C@@H]2[C@H](CN1C(=O)[C@@H](NC(=O)NC1CCCCC1)C1CCCCC1)C2(Cl)Cl (stereo partly specified)
Ki [1]: 15 nM

EC50 (Hepatitis C virus): 100 nM | AUC [2]: 0.3 µM·h | AUC [3]: 2.6 µM·h | half-life [4]: 336 min | bioavailability [5]: 12% | AUC [6]: 0.77 µM·h | AUC [7]: 1.2 µM·h | half-life [8]: 66 min | bioavailability [9]: 50% | AUC [10]: 0.61 µM·h | AUC [11]: 4.5 µM·h | half-life [12]: 378 min | bioavailability [13]: 10%
Structure (SMILES): CC(C)(C)OC(=O)N[C@H](C(=O)N1C[C@H]2[C@@H]([C@H]1C(=O)NC(CC1CCC1)C(=O)C(N)=O)C2(Cl)Cl)C(C)(C)C (stereo partly specified)
Ki [1]: 9 nM

EC50 (Hepatitis C virus): 200 nM
Structure (SMILES): CC(C)(C)NC(=O)N[C@H](C(=O)N1C[C@H]2[C@@H]([C@H]1C(=O)NC(CC1CCC1)C(=O)C(N)=O)C2(C)C)C(C)(C)C (stereo partly specified) [BOCEPREVIR]
Ki [1]: 14 nM

EC50 (Hepatitis C virus): 300 nM | AUC [2]: 2.4 µM·h | AUC [16]: 0.06 µM·h | AUC [17]: 0.6 µM·h | half-life [8]: 114 min | bioavailability [9]: 4% | AUC [18]: 0.1 µM·h | AUC [19]: 2 µM·h | half-life [12]: 282 min | bioavailability [13]: 2%
Structure (SMILES): CC(C)(C)OC(=O)N[C@H](C(=O)N1C[C@H]2[C@@H]([C@H]1C(=O)NC(CC1CCC1)C(=O)C(N)=O)C2(Cl)Cl)C1CCCCC1 (stereo partly specified)
Ki [1]: 17 nM

Structure (SMILES): C=CCCC(NC(=O)[C@@H]1[C@@H]2[C@H](CN1C(=O)[C@@H](NC(=O)NC(C)(C)C)C1CCCCC1)C2(Cl)Cl)C(=O)C(=O)NCC=C (stereo partly specified)
Ki [1]: 44 nM
